The source made the active and inactive calls. No cut-off for these calls is given here.
What was measured:
Carbonic anhydrase 9 = Carbonic anhydrase 9 (Homo sapiens, UniProt Q16790); assay: Inhibition of recombinant human carbonic anhydrase 9 incubated 15 mins prior to testing by CO2 hydration based stopped-flow assay
Carbonic anhydrase 1 = Carbonic anhydrase 1 (Homo sapiens, UniProt P00915); assay: Inhibition of recombinant human carbonic anhydrase 1 incubated 6 h prior to testing by CO2 hydration based stopped-flow assay
Carbonic anhydrase 2 = Carbonic anhydrase 2 (Homo sapiens, UniProt P00918); assay: Inhibition of recombinant human carbonic anhydrase 2 incubated 6 h prior to testing by CO2 hydration based stopped-flow assay
Carbonic anhydrase 12 [1] = molecular target: T1, Carbonic anhydrase 12 (Homo sapiens, UniProt O43570); assay: Inhibition of recombinant human carbonic anhydrase 12 incubated 15 mins prior to testing by CO2 hydration based stopped-flow assay
MDA-MB-231 [2] = assay: Cytotoxicity against human MDA-MB-231 cells assessed as reduction in cell viability at 300 uM after 48 hrs under hypoxic conditions by MTT assay relative to control; assay type: functional
PC-3 [3] = assay: Cytotoxicity against human PC3 cells assessed as cell viability at 100 to 300 uM after 48 hrs under hypoxic conditions by MTT assay relative to control; assay type: functional
In short: (§1)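 PC3 human prostate cancer cells incubated 48 h with compound at a range of concentrations, under normoxia or under hypoxia (1% O2). Viability is expressed relative to control, with significance tested against control at p < 0.05, 0.01 and 0.001.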

PC-3 [4] = assay: Cytotoxicity against human PC3 cells assessed as cell viability at higher concentration after 48 hrs under normoxic conditions by MTT assay relative to control; assay type: functional; in short: as §1
PC-3 [5] = assay: Cytotoxicity against human PC3 cells assessed as cell viability at 30 uM after 48 hrs under normoxic conditions by MTT assay relative to control; assay type: functional; settings: PC-3, 48 h, read-out: Activity; in short: as §1
PC-3 [6] = assay: Cytotoxicity against human PC3 cells assessed as cell viability at 30 uM after 48 hrs under hypoxic conditions by MTT assay relative to control; assay type: functional; settings: PC-3, 48 h, read-out: Activity; in short: as §1
MDA-MB-231 [7] = assay: Cytotoxicity against human MDA-MB-231 cells assessed as reduction in cell viability at 30 uM after 48 hrs under normoxic conditions by MTT assay relative to control; assay type: functional
Carbonic anhydrase 12 [8] = molecular target: T1, Carbonic anhydrase 12; assay: Inhibition of recombinant human carbonic anhydrase 12 incubated 6 h prior to testing by CO2 hydration based stopped-flow assay
PC-3 [9] = assay: Cytotoxicity against human PC3 cells assessed as cell viability at 300 uM after 48 hrs under normoxic conditions by MTT assay relative to control; assay type: functional; settings: PC-3, 48 h, read-out: Activity; in short: as §1
MDA-MB-231 [10] = assay: Cytotoxicity against human MDA-MB-231 cells assessed as reduction in cell viability at 300 uM after 48 hrs under normoxic conditions by MTT assay relative to control; assay type: functional
MDA-MB-231 [11] = assay: Cytotoxicity against human MDA-MB-231 cells assessed as reduction in cell viability at 30 uM after 48 hrs under hypoxic conditions by MTT assay relative to control; assay type: functional
PC-3 [12] = assay: Cytotoxicity against human PC3 cells assessed as cell viability at 300 uM after 48 hrs under hypoxic conditions by MTT assay relative to control; assay type: functional; settings: PC-3, 48 h, read-out: Activity; in short: as §1
PC-3 [13] = assay: Cytotoxicity against human PC3 cells assessed as reduction in cell viability at 1 to 300 uM after 48 hrs under hypoxic conditions by MTT assay; assay type: functional, cell-based; in short: as §1
PC-3 [14] = assay: Cytotoxicity against human PC3 cells assessed as reduction in cell viability at 1 to 300 uM after 48 hrs under normoxic conditions by MTT assay; assay type: functional, cell-based; in short: as §1
MDA-MB-231 [15] = assay: Cytotoxicity against human MDA-MB-231 cells assessed as reduction in cell viability at 1 to 300 uM after 48 hrs under hypoxic conditions by MTT assay; assay type: functional, cell-based
MDA-MB-231 [16] = assay: Cytotoxicity against human MDA-MB-231 cells assessed as reduction in cell viability at 1 to 300 uM after 48 hrs under normoxic conditions by MTT assay; assay type: functional, cell-based

T1 sequence (O43570 whole entry): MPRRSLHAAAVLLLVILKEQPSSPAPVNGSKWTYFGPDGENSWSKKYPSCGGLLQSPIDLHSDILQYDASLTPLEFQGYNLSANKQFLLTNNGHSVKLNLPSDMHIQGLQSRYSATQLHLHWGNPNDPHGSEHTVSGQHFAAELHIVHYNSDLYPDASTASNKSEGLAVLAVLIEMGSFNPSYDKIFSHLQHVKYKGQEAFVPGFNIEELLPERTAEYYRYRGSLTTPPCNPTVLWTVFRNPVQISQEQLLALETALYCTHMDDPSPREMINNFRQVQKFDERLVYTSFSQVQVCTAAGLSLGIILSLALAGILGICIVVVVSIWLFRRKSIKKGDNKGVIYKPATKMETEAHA
Chain of Carbonic anhydrase 1 (P00915 whole entry): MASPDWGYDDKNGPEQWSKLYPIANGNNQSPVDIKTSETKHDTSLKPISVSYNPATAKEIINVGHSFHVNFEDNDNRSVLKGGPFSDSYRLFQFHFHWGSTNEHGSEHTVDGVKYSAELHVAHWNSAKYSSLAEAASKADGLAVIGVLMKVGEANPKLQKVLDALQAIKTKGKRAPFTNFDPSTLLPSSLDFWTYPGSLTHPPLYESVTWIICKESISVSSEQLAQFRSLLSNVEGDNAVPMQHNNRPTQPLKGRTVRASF

Compound	Ki (Carbonic anhydrase 9) [nM]	Ki (Carbonic anhydrase 1) [nM]	Ki (Carbonic anhydrase 2) [nM]	also measured
S=c1ccc2ccccc2[se]1	39.5	> 10000	> 10000	–
O=c1ccc2cccc(Cl)c2[nH]1	23	> 10000	> 10000	–
O=c1ccc2ccccc2[te]1	59	> 10000	> 10000	Ki (Carbonic anhydrase 12 [1]): 8.2 nM; Activity (MDA-MB-231 [2]): 22%; Activity (PC-3 [3]): 38%; Activity (PC-3 [4]): 19%; viability at 30 µM (PC-3 [5]): 54%; viability at 30 µM (PC-3 [6]): 71%; Activity (MDA-MB-231 [7]): 15.9%
Cn1c(=O)ccc2ccccc21	44.6	> 10000	> 10000	Ki (Carbonic anhydrase 12 [8]): 83.5 nM
O=c1ccc2ccccc2[se]1	26.3	> 10000	> 10000	viability at 300 µM (PC-3 [9]): 68%; Activity (MDA-MB-231 [10]): 28%; Activity (MDA-MB-231 [2]): 90%; Activity (MDA-MB-231 [11]): >50%; viability at 300 µM (PC-3 [12]): 68%
O=c1ccc2cccc(F)c2[nH]1	58.8	> 10000	> 10000	–
[Se]=c1ccc2ccccc2[nH]1	54.4	> 10000	> 10000	Activity (PC-3 [13]): inactive; Activity (PC-3 [14]): inactive; Activity (MDA-MB-231 [15]): inactive; Activity (MDA-MB-231 [16]): inactive
Oc1ccc2ccccc2n1	–	> 10000	> 10000	–
Cc1ccc2[nH]c(=O)ccc2c1	123	> 10000	> 10000	–
Cn1c(=[Se])ccc2ccccc21	172	> 10000	> 10000	Ki (Carbonic anhydrase 12 [1]): 86.4 nM
Cc1ccc2[se]c(=O)ccc2c1	56.1	> 10000	> 10000	Ki (Carbonic anhydrase 12 [1]): 7.6 nM
Cc1ccc2[se]c(=S)ccc2c1	59.9	> 10000	> 10000	Activity (MDA-MB-231 [15]): inactive; viability at 30 µM (PC-3 [5]): 51%; viability at 30 µM (PC-3 [6]): 79%; Activity (MDA-MB-231 [7]): 61%
O=c1ccc2cccc(Br)c2[nH]1	23.4	> 10000	> 10000	–
